This is a sample that favours compounds with a hit; in the whole collection about 1.5% have one here.
NSD2 HMT inh – NSD2 histone methyltransferase inhibitors, primary screen, biochemical, AlphaScreen, single concentration, set 2 | AID 743445, 2014 | actives 0.54% (n = 310,000) | inhibition, % at 12.5 µM | NSD2 peptide methylation, 120 min
NS3 helicase inh – inhibitors of HCV NS3 helicase, primary screen, biochemical, Cy5 molecular beacon fluorescence; NS3 helicase DNA unwinding; inhibition, % at 10.9 µM; actives 0.56% (n = 290,000); AID 1800, 2009;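 active means inhibition above the mean of all tested compounds plus 3 SD, set per campaign, cut at about 35% in these data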;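 further: 0% = DMSO wells and 100% = thioflavine S control wells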
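Control set: DMSO versus 110 µM thioflavine S; Material: NS3 helicase fragment of HCV; Measured by: Cy5 fluorescence at 0 and 60 min, beacon hairpin quenching; Read-out basis: percent inhibition from t60/t0 fluorescence ratio; Times: reaction time 60 min, 25 °C; Repeats: single replicate; Compound dosing: single dose, 10.9 µM nominal final, DMSO 0.8% final.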
DNMT1 inh – human DNMT1 methyltransferase inhibitors, primary screen, biochemical, molecular beacon, fluorescence, HinP1I cleavage, uHTS; DNA (cytosine-5)-methyltransferase 1 (Homo sapiens), P26358; inhibition (reported as % activation of signal), % at 10 µM; actives 0.83% (n = 360,000); AID 588458, 2011
CASP6 VEID inh – human caspase-6 inhibitors, primary screen, biochemical, VEID-R110 fluorescence, single point, set 2; actives 0.53% (n = 350,000); inhibition, % at 12.5 µM; purified caspase-6, Z-VEID-R110 cleavage fluorescence; P55212;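 active means mean inhibition across replicates at least about 35%, with every replicate also reaching that limit, limit read from the data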;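 further: 0% = median of neutral control wells and 100% = no fluorescence left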
NS3 helicase cf – HCV NS3 helicase inhibitors, retest, confirmation, biochemical, Cy5 molecular beacon fluorescence, triplicate | shares compounds with NS3 helicase inh | NS3 helicase DNA unwinding | inhibition, % at 10.9 µM | actives 31% (n = 1,600) | AID 1943, 2009;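 active means inhibition above the mean of all tested compounds plus 3 SD, cutoff set per campaign, cut at about 36% in these data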
FID counter trip – compounds displacing fluorescent DNA intercalator, artefact control for HCV NS3 helicase inhibitor project, biochemical, FID fluorescence, triplicate | actives 4% (n = 1,600) | DNA fluorescent intercalator displacement | shares compounds with NS3 helicase inh | inhibition, % at 7.9 µM; in the data active means inhibition above about 37%;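 further: 0% = vehicle and 100% = reference compound; higher means more displacement of ethidium bromide from the DNA hairpin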
DNA FID DR – compounds displacing fluorescent intercalator from DNA, dose response, counter-screen for HCV NS3 helicase inhibitor project, biochemical, fluorescence. shares compounds with NS3 helicase inh. fluorescent intercalator displacement from DNA. IC50, µM. 120 tested, under 10 active. AID 2172, 2009; call rule not given here
Starred values were filed as active, the others as inactive; nt = not tested or not shown. Unless noted, no stated cut-off is given here; in the data, active means inhibition above about 50%; inactive means the rest.

SMILES	NSD2 HMT inh	NS3 helicase inh	DNMT1 inh	CASP6 VEID inh	NS3 helicase cf	FID counter trip	others
CCNC(=O)[C@@H]1[C@@H](CO)[C@@H]2Cn3c(ccc(-c4ccccc4F)c3=O)[C@H]1N2S(C)(=O)=O	nt	nt	nt	1	nt	nt
OCCN=c1cc(-c2ccccc2)oc2ccc(Cl)cc12	4	-6	10	nt	nt	nt
C[C@H]1CN([C@@H](C)CO)C(=O)c2cccc(NC(=O)C3CCOCC3)c2O[C@H]1CN(C)Cc1ccc(C(F)(F)F)cc1	nt	nt	nt	2	nt	nt
CCN(Cc1ccncc1)C(=O)c1cccc(S(=O)(=O)N(C)c2ccccc2)c1	0	nt	nt	nt	nt	nt
COc1ccc(N2C(=O)[C@H]3[C@@H](C2=O)C2c4ccccc4C=NN2[C@H]3C(=O)C(C)(C)C)cc1 (stereo partly drawn)	25	4	-6	3	nt	nt
C=CCC(NCc1ccccc1)c1ccc(C)o1 (stereo not drawn)	-2	2	-3	nt	nt	nt
CCOc1cc(/C=C2/C(=O)NN(c3cccc(Cl)c3)C2=O)ccc1O	9	37*	2	1	64*	-4
CC(=O)c1ccc2c(c1)C1C=CCC1C(C(=O)O)N2 (stereo not drawn)	128*	51*	91*	nt	90*	1
Cc1cc2cc(C(c3nnnn3Cc3ccco3)N3CCc4ccccc4C3)c(=O)[nH]c2cc1C (stereo not drawn)	47	39*	-9	nt	64*	-3	DNA FID DR=>79
CCC(=O)Nc1ccc2c(c1)OC[C@@H](C)N(C(=O)c1cccnc1)C[C@H](C)[C@@H](OC)CN(C)C2=O	nt	nt	nt	0	nt	nt
CC(/C=C1\SC(=S)N(CCCC(=O)Nc2ccc(C(=O)O)c(O)c2)C1=O)=C\c1ccccc1	nt	73*	nt	nt	73*	69*
c1ccc(CN2CN=C(Nc3nc4ccccc4s3)NC2)cc1	1	0	-2	nt	nt	nt
Cc1ccc(S(=O)(=O)NCC[C@H]2CC[C@H](NC(=O)Nc3cccc(F)c3)[C@@H](CO)O2)cc1	nt	nt	nt	-1	nt	nt
N#C/C(=C\c1ccc(OCc2ccc(C(=O)O)cc2)cc1)C(=O)NCc1ccccc1	1	39*	0	1	70*	-27	DNA FID DR=>79
C[C@@H]1CN([C@H](C)CO)C(=O)c2cc(NC(=O)CCN3CCOCC3)ccc2O[C@H]1CN(C)C(=O)Nc1ccc(F)cc1	nt	nt	nt	1	nt	nt
O=C(C[C@H]1CC[C@H]2[C@@H](COC[C@@H](O)CN2CC2CCOCC2)O1)NCC1CC1	nt	nt	nt	1	nt	nt
CCS(=O)(=O)NCC[C@@H]1CC[C@H](NS(=O)(=O)c2cccc(Cl)c2)[C@H](CO)O1	nt	nt	nt	0	nt	nt
CO[C@@H]1CN(C)C(=O)c2ccc(NC(=O)C3CCCCC3)cc2OC[C@@H](C)N(C)C[C@@H]1C	nt	nt	nt	-4	nt	nt
CC(/C=C1\SC(=S)N(NC(=O)c2ccncc2)C1=O)=C\c1ccccc1	6	78*	-3	10	34	2
CCOC(=O)c1c(-c2ccccc2)oc2ccc(OCC(=O)NNC(=O)CCC(=O)O)cc12	18	41*	0	2	9	-18
COc1ccc(S(=O)(=O)Nc2ccc3c(c2)C(=O)N([C@H](C)CO)C[C@H](C)[C@H](CN(C)C)OCCCC[C@H](C)O3)cc1	nt	nt	nt	-3	nt	nt
CC(C)Nc1ccc(Cl)cc1[N+](=O)[O-]	nt	41*	nt	nt	-12	1
O=[N+]([O-])c1c(C(Cl)Cl)nn(-c2ccccc2)c1N1CCOCC1	15	58*	-9	0	-13	-12
CC1CCCN(S(=O)(=O)c2ccc(C(=O)Nc3nnc(C4=COCCO4)o3)cc2)C1 (stereo not drawn)	-1	65*	-1	9	-16	-30
CCOC(=O)c1sc2nc3c(SCCC(=O)O)cc(C(=O)c4cc(OC)ccc4O)cn3c(=O)c2c1C	-4	40*	104*	2	83*	14	DNA FID DR=>79
SMILES	NSD2 HMT inh	NS3 helicase inh	DNMT1 inh	CASP6 VEID inh	NS3 helicase cf	FID counter trip	others
O=C(Oc1ccc(NC(=O)c2cc3c(cc2Br)OCO3)cc1)c1ccccc1	nt	25	-4	nt	-10	-6
O=C(N/N=C/c1ccc([N+](=O)[O-])o1)c1ccc2c(c1)OCO2	-1	40*	3	0	-12	6
CCO/C=C1\C(=O)N(c2ccccc2)C(=O)c2ccccc21	nt	14	-9	nt	nt	nt
O=C1/C(=C\c2ccc(O)c(O)c2)SC(=S)N1Cc1ccccc1	31	69*	-21	25	59*	52*
C#CCOc1c(/C=C\c2nc(O)c([N+](=O)[O-])c(=O)[nH]2)cc(Br)cc1OC	10	45*	5	26	26	4
Cc1ccc(C(=O)C2=C(O)C(=O)N(Cc3cccnc3)C2c2ccc(Br)cc2)o1 (stereo not drawn)	10	40*	-3	-3	-20	-43
COc1ccc2nc(-c3ccccc3)cc(OC)c2c1	-5	9	2	-3	nt	nt
COc1cccc(-c2coc3c(C)c4oc(=O)c(CC(=O)O)c(C)c4cc23)c1	6	44*	-1	15	59*	-10
COc1cccc(-c2coc3c(C)c4oc(=O)c(CCC(=O)O)c(C)c4cc23)c1	3	-14	3	8	nt	nt
O=C(Nc1ccc(NC(=O)C2CC2)cc1)c1cccs1	-3	1	-1	59*	nt	nt
CCOC(=O)CC1C(=O)NCCN1S(=O)(=O)c1ccccc1 (stereo not drawn)	-5	11	0	-2	nt	nt
C/C(CC(=O)Nc1cc(C)ccn1)=N\NC(=O)c1cccc(C)c1	2	2	-7	2	nt	nt
CCCNC(=O)N(C)C[C@@H]1Oc2cc(-c3ccccc3F)ccc2S(=O)(=O)N([C@@H](C)CO)C[C@@H]1C	nt	nt	nt	-2	nt	nt
CCOc1cccc(C(=O)Nc2ccc(N3CCCC3)cc2)c1	19	-43	37	-2	nt	nt
Cc1ccc(C(=O)C2=C(O)C(=O)N(Cc3ccco3)C2c2cccc(Br)c2)o1 (stereo not drawn)	4	101*	0	33	92*	-33

Bioassay records as filed in PubChem.
